Screening data: PubChem BioAssay, Johns Hopkins Ion Channel Center
Kir21 block = blocks the mouse Kir2.1 inward-rectifier potassium channel; P35561; HEK293-Kir2.1, FluxOR thallium flux fluorescence; hits give low values; B-score at 10 µM; hit rate 0.85% among 310,000; AID 1672;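 active means fluorescence ratio B-score at or below minus 3 SD of library scores, with starting-brightness B-score within 2 SD, cut at about -4.2 in these data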;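 further: channel flux triggered by added potassium and thallium sulfate stimulus; B-score of peak minus minimum fluorescence over baseline after thallium stimulus; more negative B-score means stronger Kir2.1 block with less thallium influx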
Target sequence (P35561 whole entry, looked up): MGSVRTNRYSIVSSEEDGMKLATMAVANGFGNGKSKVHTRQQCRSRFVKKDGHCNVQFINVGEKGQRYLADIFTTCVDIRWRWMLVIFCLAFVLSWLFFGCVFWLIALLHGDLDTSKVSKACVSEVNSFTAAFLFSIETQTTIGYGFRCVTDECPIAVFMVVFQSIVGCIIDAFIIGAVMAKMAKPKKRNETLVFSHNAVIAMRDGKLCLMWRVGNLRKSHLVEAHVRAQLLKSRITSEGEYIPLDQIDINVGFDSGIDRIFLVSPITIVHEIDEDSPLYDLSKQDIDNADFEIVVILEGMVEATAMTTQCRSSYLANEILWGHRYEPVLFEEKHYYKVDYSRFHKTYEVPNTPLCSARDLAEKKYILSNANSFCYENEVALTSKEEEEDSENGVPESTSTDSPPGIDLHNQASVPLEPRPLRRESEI
MrgX1 PAM = human MrgX1 positive allosteric modulation, primary screen. Q96LB2. hit rate 0.63% among 310,000. B-score at 10 µM. MrgX1-HEK293, Fluo-4 calcium flux, FDSS; hits give high values;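 active means plate-corrected calcium response at least 3 library SD above typical, normal starting fluorescence, not activating the receptor alone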;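 further: compound read alongside a low EC10 to EC30 dose of BAM8-22 agonist; peak minus trough fluorescence over baseline measured at the second addition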
MrgX1 ag = agonists of human MrgX1 receptor; B-score at 10 µM; MrgX1-HEK293 cells, Fluo-4 calcium fluorescence, agonist mode; hits give high values; hit rate 0.44% among 310,000; Q96LB2;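 active means calcium response B-score plate-corrected fluorescence ratio at least 3 library SD, with starting fluorescence B-score inside 5 SD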
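Test system: Stable human MrgX1 HEK293 cell line | Schedule: Overnight plating before 1 h dye loading | Read-out basis: Baseline-normalised fluorescence change ratio, B-scored | Detection: Kinetic calcium dye fluorescence, Fluo-4 NW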
RGS4 block = human RGS4 inhibition | HEK293 M3R/RGS4 inducible, Fluo-4 calcium flux; hits give high values; triggered by carbachol at its EC20 | AID 463165 | P49798 | hit rate 0.45% among 310,000 | B-score at 10 µM;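 active means B-score, a plate-corrected calcium signal, over three deviations above library mean, with baseline fluorescence within five deviations of library mean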;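 further: RGS4 expression induced by doxycycline in cells with stable M3 receptor; B-score is computed from the integrated fluorescence ratio over baseline after carbachol; higher B-score means a larger calcium signal and so more RGS4 inhibition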
Target sequence (P49798 whole entry, looked up): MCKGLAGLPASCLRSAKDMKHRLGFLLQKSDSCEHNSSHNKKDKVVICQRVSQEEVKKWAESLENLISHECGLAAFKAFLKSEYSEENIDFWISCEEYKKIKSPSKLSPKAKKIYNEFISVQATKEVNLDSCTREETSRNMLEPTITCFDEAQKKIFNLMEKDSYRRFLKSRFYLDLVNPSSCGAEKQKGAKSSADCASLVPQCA
MrgX1 antag = blocks BAM8-22 activation of human MrgX1 receptor | Q96LB2 | MRGX1-HEK293 calcium flux, Fluo-4, BAM8-22 antagonism; hits give low values | B-score at 10 µM | hit rate 1.3% among 310,000 | AID 588676;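 active means calcium-response B-score plate-corrected more than 3 library SD below zero, starting fluorescence within 5 deviations, no agonist response on first addition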;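 further: peak minus trough fluorescence over baseline after final BAM8-22 challenge near maximal dose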
RGS4 pot = RGS4 potentiation or activation; HEK293 M3R/inducible RGS4, carbachol calcium flux Fluo4; hits give low values; B-score at 10 µM; hit rate 0.92% among 310,000;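 active means B-score of the integrated calcium signal more than 4 SD below the library mean, with starting fluorescence not abnormally high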;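 further: negative B-score means reduced calcium response which marks RGS4 activation or potentiation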
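test system = M3R-expressing HEK293 line, RGS4 induced by doxycycline | probe or stimulus = carbachol at ECmax as muscarinic agonist stimulus | timing = dye loading 30 min 37 °C, buffer rest 30 min RT | signal = calcium dye Fluo4 fluorescence | evaluation = B score from integrated fluorescence ratio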
RGS4 activ val = confirmation of RGS4 activators; hit rate 89% among 1,100; shares compounds with RGS4 pot; AID 602282; HEK293 M3R/RGS4 inducible, carbachol calcium flux Fluo4; inhibition, % at 10 µM;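 active means inhibition above 3 SD of the buffer control wells, cut at about 41% in these data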;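 further: signal is the integrated peak-minus-minimum Fluo4 fluorescence over baseline ratio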
M3R Ca counter = counter-screen for RGS4 activators: effect in non-induced cells. shares compounds with RGS4 pot. HEK293 M3R non-induced RGS4, Fluo4 calcium flux; after carbachol challenge at its EC90. inhibition, % at 10 µM. hit rate 82% among 1,100. AID 602283;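 active means inhibition exceeding 3 SD of buffer-only control wells, cut at about 26% in these data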;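 further: percent drop in integrated peak-minus-baseline over baseline Fluo4 ratio after carbachol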
An asterisk follows results filed as active; i = inactive; x = no result shown. A selection: hits, their analogues and other compounds. The true share with any hit is near 4.1%.

SMILES	Kir21 block	MrgX1 PAM	MrgX1 ag	RGS4 block	MrgX1 antag	RGS4 pot	RGS4 activ val	M3R Ca counter
CCCCOc1cccc(NC(=O)CSc2nccn2C)c1	-0.03	i	i	i	i	i	x	x
COc1ccc2nc(NCCO)[nH]c2c1	-0.07	i	i	i	i	i	x	x
Cc1ccccc1OCC(=O)Nc1ccc(C)c(S(=O)(=O)N2CCCCCC2)c1	-2	i	i	i	i	i	x	x
CC1(C)CC(=O)C2=C(C1)N(c1ccc(Cl)cc1)C(=O)C2(O)C(F)(F)F (stereo unspecified)	-0.39	i	i	i	i	-14*	79*	27*
CCN(CC)c1ccc(N=C2C(=O)Nc3ccccc32)cc1	0.33	i	i	i	i	-11*	84*	39*
O=c1c2ccccc2nc(/C=C/c2cccnc2)n1CCc1ccccc1	-0.72	i	i	i	i	-9.7*	56*	0
O=C(NCC1CCN(c2ccc(S(=O)(=O)N3CCOCC3)cc2)CC1)c1ccc(Cl)cc1	0	i	i	i	i	-11*	92*	81*
CN(CCOc1ccc(Cl)cc1)C(=O)c1cc(-c2ccco2)nc2ccccc12	0.85	i	i	i	i	-8.5*	91*	66*
NC(=O)c1cccnc1Nc1ccccc1F	-1.5	i	i	i	i	i	x	x
Cc1ccc(COc2ccc(CNCCCN3CCCCCC3=O)cc2)cc1	-5.1*	i	i	i	i	-12*	93*	65*
Cc1cccn2c(CN[C@@H]3CCCC[C@H]3c3ccccc3)c(C(=O)N3CCOCC3)nc12	-1.1	i	i	i	i	i	x	x
COc1ccc(NC(=O)CN(C)C(=O)c2cc(-c3ccncc3)nc3ccccc23)cc1	0.05	i	i	i	i	i	x	x
CCc1c(C(=O)NNC(=S)NC2CCCCC2)csc1C	0.48	i	i	i	i	i	x	x
COC(=O)c1ccc(CN2CCC(Oc3ccc(C(=O)N4CCCCC4)cc3)CC2)cc1	-1.1	i	i	i	i	-9.9*	92*	80*
O=C(C1Cc2ccccc2CN1S(=O)(=O)c1cccs1)N1CCCCCC1 (stereo unspecified)	1.2	i	i	i	i	i	x	x
COc1cccc(-c2nc(N3CCN(c4ccccc4)CC3)c3ccccc3n2)c1O	-0.66	i	i	i	i	i	x	x
Cc1ccc(C)c(-c2cc(C(=O)Nc3nccs3)c3ccccc3n2)c1	0.37	i	i	i	i	-7.7*	68*	0
Cc1ccc(S(=O)(=O)NC(CC(C)C)C(=O)Oc2ccc3c4c(c(=O)oc3c2)CCC4)cc1 (stereo unspecified)	-0.15	i	i	i	i	-9.4*	92*	92*
CCn1ncc(/C=C/C(=O)Nc2c(C)nn(CC)c2C)c1C	2.7	i	i	i	i	i	x	x
CC(CN1CCCCC1)OC(=O)C(C)(c1ccccc1)c1ccccc1 (stereo unspecified)	-1.4	i	i	i	i	-7.9*	90*	54*
Oc1ccccc1/C=N/Nc1nn[nH]n1	1.2	i	i	i	i	i	x	x
CCOC(=O)C1CCCN(C(=O)c2cc3c(C)nc4ccccc4c3o2)C1 (stereo unspecified)	0.64	i	i	i	i	-9.2*	82*	61*
O=C(COc1ccc(Cl)cc1)N1CCCCCCC1	-0.02	i	i	i	i	i	x	x
COc1cc2c(cc1OC)-c1cc(Nc3ccccc3Br)nc(=O)n1CC2	0.47	i	i	i	i	i	x	x
Cc1ccc(Oc2ccc(NC(=O)Cn3ccsc3=N)cc2)cc1	-4.5*	i	45*	i	i	-8.8*	89*	52*
SMILES	Kir21 block	MrgX1 PAM	MrgX1 ag	RGS4 block	MrgX1 antag	RGS4 pot	RGS4 activ val	M3R Ca counter
CCNc1c(NS(=O)(=O)c2ccc(OC)c(Cl)c2)c(=O)oc2ccccc12	1.6	i	i	i	i	i	x	x
C=CCn1c(=NC(=O)c2ccco2)sc2cc(C(=O)OCC)ccc21	0.51	i	i	i	i	i	x	x
Cc1ccc(-n2c(=S)sc3c(=O)n(-c4ccccc4C)c(SCC(=O)O)nc32)cc1C	-0.7	i	i	i	i	i	x	x
Cc1cc(=O)oc(C)c1C(=O)NC12CC3CC(CC(C3)C1)C2	-0.53	i	i	i	i	i	x	x
CC(C)Cn1c(-c2csc3c2CCCC3)n[nH]c1=S	0.05	i	i	i	i	-8*	94*	67*
CCOC(=O)c1ccc(Nc2cc(C)nc(C)c2C(=O)OCC)cc1	-0.61	i	i	i	i	-8.4*	58*	84*
COc1ccc(N(C)S(=O)(=O)c2c(C)[nH]c(=O)[nH]c2=O)cc1	-0.23	i	i	i	i	-8.1*	0	0
CCNC(=O)c1ccccc1SCc1ccccc1	0.04	i	i	i	i	i	x	x
CCN1CCN(CCn2c(=S)[nH]c3ccccc3c2=O)CC1	1.1	i	i	i	i	-7.8*	85*	59*
Cc1cccc(N2CCN(C(=O)c3ccc(Cl)c(NC4=NC5CS(=O)(=O)CC5S4)c3)CC2C)c1 (stereo unspecified)	0.14	i	i	i	i	-8.5*	0	0
CCOc1ccc(S(=O)(=O)NC(=O)c2ccccc2)cc1	0.11	i	i	i	i	i	x	x
COC(=O)C(O)(CC(=O)Nc1ccc(Cl)cc1Cl)C(F)(F)F (stereo unspecified)	1.7	i	i	i	i	-9.2*	0	0
Cc1cccc(NS(=O)(=O)c2ccc(C3CCCCC3)cc2)c1	0.01	i	i	i	i	-8.8*	94*	92*
O=C(Nc1ccc(N2CCN(C(=O)c3ccco3)CC2)c(Cl)c1)c1cc2ccccc2o1	0.62	i	i	i	i	-8.7*	93*	64*
